pEC50: −log10 of the molar value. Activity calls are given as the source filed them.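 How the source made its calls: active means maximal cell kill higher at a 0.156 ng/ml dose of TRAIL, the death-signal protein, than with no TRAIL; inactive means the rest.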
Columns and labels:
[1] = cytotoxicity with versus without TRAIL, dose response, mechanism study for TRAIL sensitizer project, cell-based, PPC-1, ATPlite luminescence, 24 h (AID 1765); details: PPC-1 cytotoxicity with TRAIL, ATPLite luminescence, 24 h
How it was run: (§1)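 Material: PPC-1 cells; probe or stimulus: TRAIL at 0.156 ng/mL, or no TRAIL (0 ng/mL); compound dosing: 2-fold series from 10 µM, 0.5% DMSO; timing: compound pre-incubation 4 h before TRAIL, then 24 h TRAIL exposure; technique: ATPlite luminescence; benchmarks: 10 µM doxorubicin with TRAIL as full-kill reference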

[2] = tested on: PPC-1 cytotoxicity with TRAIL, ATPLite luminescence, 24 h; assay: as above
How it was run: as §1

[3] = measured here: max cytotoxicity with TRAIL
[4] = measured here: max cytotoxicity without TRAIL
[5] = measured here: cytotoxicity without TRAIL

SMILES	maximal effect [1, 3]	maximal effect [1, 4]	pEC50 [2]	pEC50 [2, 5]	EC50 [2]
CSc1nc(-c2ccc(C)cc2)nc(C(Cl)Cl)n1	94.5%	50.4%	6.00	6.09	
CCSc1nc(-c2ccccc2)nc(C(Cl)Cl)n1	46.7%	34.2%	5.59	5.60	
CSc1nc(-c2ccccc2)nc(C(Cl)Cl)n1				< 5.00	> 10000 nM (inactive)

Source: PubChem BioAssay AID1765 (Sanford-Burnham Center for Chemical Genomics, 2009)
